Measurements reported in ChEMBL document CHEMBL1134635, “Aziridinyl quinone antitumor agents based on indoles and cyclopent[b]indoles: structure-activity relationships for cytotoxicity and antitumor activity” (2001).

Experiments:
[1] = system: Nucleic Acid; experiment: % of DNA reductive alkylation determined by catalytic reduction of aziridinyl quinones in presence of 600 bp calf thymus DNA; type: functional; design: concentration or dose not given beside the values; details: Bos taurus
Procedure, shortened: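 Calf thymus DNA (1-2 mg, sonicated to ~600 bp) in 0.05 M Tris pH 7.4 with Pd/C, quinone added at 5:1 base pair equivalents in DMSO. Degassed under argon, H2-purged 10 min, argon-purged, then 30 °C for 24 h anaerobically. Catalyst filtered off, DNA ethanol-precipitated twice, and alkylation quantified by absorbance at 550 nm (ε 800 M-1 cm-1).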

[2] = molecular target: NAD(P)H dehydrogenase [quinone] 1 (Homo sapiens) (UniProt P15559); experiment: The substrate specificity obtained from the ratio of Vmax to KM for human DT-diaphorase (from non-small-cell lung NCI-H460 cell line); type: cell-based
Chain of NAD(P)H dehydrogenase [quinone] 1 (Homo sapiens) (P15559 whole entry): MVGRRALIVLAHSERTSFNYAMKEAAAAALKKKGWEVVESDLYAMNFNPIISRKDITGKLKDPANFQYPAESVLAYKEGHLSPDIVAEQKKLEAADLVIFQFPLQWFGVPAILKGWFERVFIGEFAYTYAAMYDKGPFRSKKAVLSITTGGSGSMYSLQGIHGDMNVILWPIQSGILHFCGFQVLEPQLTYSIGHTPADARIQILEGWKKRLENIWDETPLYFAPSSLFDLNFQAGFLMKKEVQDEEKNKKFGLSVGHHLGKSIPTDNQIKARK
Procedure, shortened: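 Recombinant human DT-diaphorase (from NCI-H460) at 1.4 × 10^-9 M final with 0.3 mM NADH in Tris buffer, quinone 1.3 × 10-6 to 6.7 × 10^-5 M final from a 4.0 mM DMSO stock. Both parts argon-purged 20 min and held at 30 °C 10 min, then mixed.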

[3] = system: B16; experiment: Treated over control values(T/C) were measured at day 25 by B16 melanoma syngraft assay at 2 mg/kg/day on day 1 after sc tumor implantation of 10 E(5) cells; type: functional, Mus musculus; details: route subcutaneous
Procedure, shortened: (§1)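 B16 melanoma syngraft in C57/bl mice, 10^5 cells implanted subcutaneously in the front flank on day 0. T/C recorded at day 25. Toxic means early lethality, or ≥50% lethality before any control deaths.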

[4] = system: B16; experiment: Treated over control values(T/C) were measured at day 25 by B16 melanoma syngraft assay at 5 mg/kg/day on day 9 after sc tumor implantation of 10 E(5) cells; type: functional, Mus musculus; details: route subcutaneous; procedure, shortened: as §1
[5] = system: NCI-H460; experiment: Concentration of the drug required for total growth inhibition against NSC H460 cell line.; type: functional; details: Homo sapiens, read-out: Log TGI (converted)
[6] = system: NCI-H460; experiment: Concentration of the drug required for 50% growth inhibition against NSC (non small cell) H460 cell line.; type: functional; details: Homo sapiens
[7] = system: Panel NCI-60 (60 carcinoma cell lines); experiment: Cancer specificity was measured from the +/- value under average log LC50 60-cell line.; type: functional; details: Homo sapiens, read-out: Average log LC50 (converted)
[8] = system: NCI-H460; experiment: Concentration required for total growth inhibition against NSC H460 cell line.; type: functional; details: Homo sapiens, read-out: Log TGI (converted)
[9] = system: NCI-H460; experiment: Concentration required for 50% growth inhibition against NSC (non small cell) H460 cell line.; type: functional; details: Homo sapiens
[10] = system: Panel NCI-60 (60 carcinoma cell lines); experiment: Cancer specificity was measured from the +/- value under average log LC50 60-cell line; type: functional; details: Homo sapiens, read-out: Average log LC50 (converted)
[11] = system: NCI-H460; experiment: Concentration required for 50% cell kill. against NSC H460 cell line.; type: functional; details: Homo sapiens; for CC50: read-out: Log LC50 (the source's name) (converted)
[12] = system: B16; experiment: Treated over control values(T/C) were measured at day 25 by B16 melanoma syngraft assay at 3 mg/kg/day on day 5 after sc tumor implantation of 10 E(5) cells; type: functional, Mus musculus; details: route subcutaneous; procedure, shortened: as §1

Row | Structure (SMILES) | Activity [1] | Ratio [2] | Activity [3] | Activity [4] | TGI [5] | GI50 [6] | LC50 [7] | TGI [8] | GI50 [9] | CC50 [10] | CC50 [11] | Activity [12] | LC50 [11]
1 | CC(=O)OC1CCc2c3c(n(C(C)=O)c21)C(=O)C(C)=C(N1CC1)C3=O (configuration not stated) | 1.2% | 132000 |  |  |  |  |  |  |  |  |  |  | 
2 | CC1=C(N2CC2)C(=O)c2[nH]c3c(c2C1=O)CCC3O (configuration not stated) | 10% | 142000 | 75% | 45% | 107 nM | 10 nM | 72400 nM |  |  |  |  |  | 
3 | CC1=C(N2CC2)C(=O)c2c(c(CO)c(CO)n2C)C1=O | 0% | 41700 |  | >50% |  |  |  | 219 nM | 38.9 nM |  |  |  | 
4 | CCOC(=O)c1[nH]c2c(c1CO)C(=O)C=C(N1CC1)C2=O | 2.2% |  |  |  | 4070 nM | 1580 nM |  |  |  | 4790 nM |  |  | 
5 | CCOC(=O)c1[nH]c2c(c1CO)C(=O)C(N1CC1)=C(C)C2=O | 5.6% | 403000 |  |  | 10.2 nM | 10 nM | 2040 nM |  |  |  | 87.1 nM |  | 
6 | O=C1C=C(N2CC2)C(=O)c2c1[nH]c(CO)c2CO | 16.7% | 587000 | >50% | >50% |  |  |  |  |  |  |  | >50% | 
7 | CCOC(=O)c1[nH]c2c(c1COC(C)=O)C(=O)C(N1CC1)=CC2=O | 91.2% | 722000 |  |  | 170 nM | 37.1 nM | 2400 nM |  |  |  | 603 nM |  | 
8 | CC1=C(N2CC2)C(=O)c2[nH]c(CO)c(C)c2C1=O |  |  | 61% | 34% |  |  |  |  |  |  |  | 37% | 
9 | Cn1c(CO)c(CO)c2c1C(=O)C=C(N1CC1)C2=O | 3.8% | 302000 | >50% | >50% | 10 nM | 10 nM | 4470 nM |  |  |  |  | >50% | 10 nM
10 | CC(=O)OC1CCc2c1[nH]c1c2C(=O)C(C)=C(N2CC2)C1=O (configuration not stated) | 44% | 160000 |  |  | 676 nM | 112 nM | 21400 nM |  |  |  |  |  | 1230 nM
11 | CC(=O)OC1CCc2c1[nH]c1c2C(=O)C=C(N2CC2)C1=O (configuration not stated) | 29% | 802000 |  | >50% |  |  |  |  |  |  |  |  | 
12 | CC(=O)OCc1[nH]c2c(c1COC(C)=O)C(=O)C(N1CC1)=CC2=O | 43% | 172000 |  |  |  |  |  |  |  |  |  |  | 
13 | CC1=C(N2CC2)C(=O)c2c([nH]c(CO)c2CO)C1=O | 2% | 81500 | 36% | >50% | 32.4 nM | 10 nM | 2880 nM |  |  |  |  | >50% | 1170 nM
14 | CC(=O)OC1CCc2c1[nH]c1c2C(=O)C(N2CC2)=C(C)C1=O (configuration not stated) | 21% | 65500 |  |  |  |  |  |  |  |  |  |  | 
15 | O=C1C(N2CC2)=CC(=O)c2c1[nH]c1c2CCC1O (configuration not stated) | 30% | 128000 |  |  | 57.5 nM | 7.24 nM | 2570 nM |  |  |  | 1780 nM |  | 
16 | CC1=C(N2CC2)C(=O)c2c(CO)c(CO)n(C)c2C1=O | 0% | 32600 |  |  |  |  |  |  |  |  |  |  | 
